Laboratory results as given in ChEMBL document CHEMBL1148339, “Synthesis, structure-activity relationships, and drug resistance of beta-d-3'-fluoro-2',3'-unsaturated nucleosides as anti-HIV Agents” (J Med Chem, 2004).

Substrate: Nc1ncnc2c1ncn2[C@H]1C=C[C@@H](CO)O1
Assay: Menten constant against adenosine deaminase (ADA)
Method in brief: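 Deamination by calf intestinal mucosa adenosine deaminase (0.15 units, MW 33 000, in 2 mL) in phosphate buffer pH 7.4 at 25 °C, substrate 15–100 μM, monitored by UV at 265 nm. Initial rates from graphical fitting of concentration vs time; Vmax and KM from Lineweaver–Burk plot, kcat calculated from enzyme amount.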

B1: Adenosine deaminase (Bos taurus), P56658 (protein)
chain: MAQTPAFNKPKVELHVHLDGAIKPETILYYGRKRGIALPADTPEELQNIIGMDKPLSLPEFLAKFDYYMPAIAGCREAVKRIAYEFVEMKAKDGVVYVEVRYSPHLLANSKVEPIPWNQAEGDLTPDEVVSLVNQGLQEGERDFGVKVRSILCCMRHQPSWSSEVVELCKKYREQTVVAIDLAGDETIEGSSLFPGHVKAYAEAVKSGVHRTVHAGEVGSANVVKEAVDTLKTERLGHGYHTLEDATLYNRLRQENMHFEVCPWSSYLTGAWKPDTEHPVVRFKNDQVNYSLNTDDPLIFKSTLDTDYQMTKNEMGFTEEEFKRLNINAAKSSFLPEDEKKELLDLLYKAYGMPSPASAEQCL
With B1 the Km was 30 µM.
